In ChEMBL document CHEMBL5653631, “A Potent and Selective ULK1 Inhibitor Suppresses Autophagy and Sensitizes Cancer Cells to Nutrient Stress” (iScience, 2018):
Calls of active or inactive are those of the source. The calls are words filed in the database; no cut-off is given here.

Assays:
U2OS = test: Inhibition of autophagy in human U2OS cells expressing […] assessed as DFCP1-positive puncta formation at 5 uM incubated for 2.5 hrs in presence of […] by Fluorescent microscopy based analysis; type: functional, cell-based
How it was run: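 U2OS cells stably expressing EGFP-DFCP1 treated 2.5 hr with vehicle or 100 nM AZD8055, with or without 5 μM inhibitor; imaged live by fluorescence microscopy; DFCP1-positive objects per cell counted in 20–25 cells per condition; mean ± SEM, two-tailed unpaired t test.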

[1] = target: Serine/threonine-protein kinase MARK1 (Homo sapiens) (UniProt Q9P0L2); test: Inhibition of human recombinant MARK1 at 40 nM related to control ULK1
[2] = target: Casein kinase II subunit alpha (Homo sapiens) (UniProt P68400); test: Inhibition of human recombinant CK2a1 at 15 nM in presence of ATP by radiometric assay relative to control
[3] = target: Insulin receptor (Homo sapiens) (UniProt P06213); test: Inhibition of human recombinant INSR at 15 nM related to control ULK1
[4] = target: Serine/threonine-protein kinase tousled-like 2 (Homo sapiens) (UniProt Q86UE8); test: Inhibition of human recombinant TLK2 at 15 nM related to control ULK1
[5] = target: Non-receptor tyrosine-protein kinase TYK2 (Homo sapiens) (UniProt P29597); test: Inhibition of human recombinant TYK2 at 15 nM related to control ULK1
[6] = target: Tyrosine-protein kinase Fyn (Homo sapiens) (UniProt P06241); test: Inhibition of human recombinant FYN at 500 nM in presence of ATP by radiometric assay relative to control
[7] = target: Protein kinase C eta type (Homo sapiens) (UniProt P24723); test: Inhibition of human recombinant PKCH at 500 nM in presence of ATP by radiometric assay relative to control
[8] = target: T1, Serine/threonine-protein kinase Nek1 (Homo sapiens) (UniProt Q96PY6); test: Inhibition of human recombinant NEK1 at 500 nM related to control ULK1
T1 sequence (whole entry): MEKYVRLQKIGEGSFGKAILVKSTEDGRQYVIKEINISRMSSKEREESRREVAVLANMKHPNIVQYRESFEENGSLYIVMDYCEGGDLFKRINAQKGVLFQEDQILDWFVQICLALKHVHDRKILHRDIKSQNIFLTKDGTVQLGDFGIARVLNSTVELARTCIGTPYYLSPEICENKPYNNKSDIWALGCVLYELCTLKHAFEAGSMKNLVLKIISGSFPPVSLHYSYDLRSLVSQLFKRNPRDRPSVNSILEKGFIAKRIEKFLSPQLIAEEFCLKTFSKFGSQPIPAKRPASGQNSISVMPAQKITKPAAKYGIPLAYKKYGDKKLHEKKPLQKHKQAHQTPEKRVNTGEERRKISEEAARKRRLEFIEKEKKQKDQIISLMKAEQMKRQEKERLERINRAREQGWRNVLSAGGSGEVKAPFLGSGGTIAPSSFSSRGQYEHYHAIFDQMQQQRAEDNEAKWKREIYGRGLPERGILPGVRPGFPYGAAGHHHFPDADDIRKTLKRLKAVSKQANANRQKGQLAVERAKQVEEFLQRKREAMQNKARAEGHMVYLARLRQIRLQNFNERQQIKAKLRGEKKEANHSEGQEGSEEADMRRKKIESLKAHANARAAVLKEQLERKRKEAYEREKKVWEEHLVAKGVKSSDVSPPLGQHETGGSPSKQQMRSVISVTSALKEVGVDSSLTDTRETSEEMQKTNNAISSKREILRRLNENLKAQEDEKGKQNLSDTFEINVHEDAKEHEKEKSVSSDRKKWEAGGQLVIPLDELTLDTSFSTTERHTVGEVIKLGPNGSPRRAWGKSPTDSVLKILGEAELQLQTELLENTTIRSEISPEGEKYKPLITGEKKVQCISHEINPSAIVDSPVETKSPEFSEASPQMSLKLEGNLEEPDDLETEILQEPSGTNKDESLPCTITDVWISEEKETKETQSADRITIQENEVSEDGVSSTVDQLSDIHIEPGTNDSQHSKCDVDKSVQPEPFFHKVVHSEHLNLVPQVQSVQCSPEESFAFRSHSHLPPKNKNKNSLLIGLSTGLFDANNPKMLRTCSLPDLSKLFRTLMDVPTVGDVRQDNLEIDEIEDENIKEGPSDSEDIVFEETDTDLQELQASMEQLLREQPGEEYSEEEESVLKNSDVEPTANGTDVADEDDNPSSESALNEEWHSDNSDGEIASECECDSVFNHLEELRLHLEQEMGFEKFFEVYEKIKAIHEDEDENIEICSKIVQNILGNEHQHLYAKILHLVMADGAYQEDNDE

[9] = target: T2, NUAK family SNF1-like kinase 2 (Homo sapiens) (UniProt Q9H093); test: Inhibition of human recombinant NuaK2 at 500 nM related to control ULK1
T2 sequence (whole entry): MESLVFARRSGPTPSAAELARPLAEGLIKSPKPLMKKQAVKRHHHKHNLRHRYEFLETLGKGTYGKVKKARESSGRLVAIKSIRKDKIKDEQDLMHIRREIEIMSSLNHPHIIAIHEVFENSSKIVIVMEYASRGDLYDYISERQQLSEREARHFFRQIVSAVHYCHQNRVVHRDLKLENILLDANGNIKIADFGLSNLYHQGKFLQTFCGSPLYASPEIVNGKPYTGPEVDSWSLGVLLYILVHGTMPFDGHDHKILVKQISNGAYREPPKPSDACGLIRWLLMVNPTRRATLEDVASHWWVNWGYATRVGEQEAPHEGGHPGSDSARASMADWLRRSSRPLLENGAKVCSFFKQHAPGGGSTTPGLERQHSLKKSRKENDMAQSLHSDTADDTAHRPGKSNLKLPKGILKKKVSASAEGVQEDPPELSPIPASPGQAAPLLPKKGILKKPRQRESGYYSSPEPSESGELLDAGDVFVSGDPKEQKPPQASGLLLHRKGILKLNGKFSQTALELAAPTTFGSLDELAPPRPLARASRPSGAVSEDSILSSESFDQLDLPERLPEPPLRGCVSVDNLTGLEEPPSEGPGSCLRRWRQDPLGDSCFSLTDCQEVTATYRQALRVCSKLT

[10] = target: Protein-tyrosine kinase 2-beta (Homo sapiens) (UniProt Q14289); test: Inhibition of human recombinant PYK2 at 500 nM related to control ULK1
[11] = target: Serine/threonine-protein kinase SIK1 (Homo sapiens) (UniProt P57059); test: Inhibition of human recombinant SIK at 500 nM related to control ULK1
Serine/threonine-protein kinase SIK1 (Homo sapiens), sequence (P57059 whole entry): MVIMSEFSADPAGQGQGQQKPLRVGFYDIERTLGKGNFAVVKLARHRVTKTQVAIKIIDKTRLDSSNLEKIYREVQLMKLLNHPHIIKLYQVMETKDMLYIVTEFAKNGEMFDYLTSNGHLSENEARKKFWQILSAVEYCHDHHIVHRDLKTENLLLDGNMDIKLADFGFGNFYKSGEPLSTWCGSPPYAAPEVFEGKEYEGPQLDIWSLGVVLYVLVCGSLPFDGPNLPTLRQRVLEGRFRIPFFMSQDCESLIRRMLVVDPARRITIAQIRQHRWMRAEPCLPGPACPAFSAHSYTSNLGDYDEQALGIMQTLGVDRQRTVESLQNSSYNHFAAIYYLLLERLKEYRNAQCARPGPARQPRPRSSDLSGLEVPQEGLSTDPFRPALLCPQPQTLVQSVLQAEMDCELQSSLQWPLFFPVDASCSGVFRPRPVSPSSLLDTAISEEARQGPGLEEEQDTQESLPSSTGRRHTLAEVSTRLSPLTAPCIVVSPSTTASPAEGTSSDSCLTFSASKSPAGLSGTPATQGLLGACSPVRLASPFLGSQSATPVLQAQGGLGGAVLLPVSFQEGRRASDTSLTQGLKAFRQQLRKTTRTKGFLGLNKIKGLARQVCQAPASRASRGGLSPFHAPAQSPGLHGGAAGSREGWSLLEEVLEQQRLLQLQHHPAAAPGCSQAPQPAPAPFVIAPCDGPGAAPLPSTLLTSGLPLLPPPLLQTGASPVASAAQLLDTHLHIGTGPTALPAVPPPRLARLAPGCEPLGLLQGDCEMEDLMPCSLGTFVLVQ

Tyrosine-protein kinase Fyn (Homo sapiens), sequence (P06241 2-537 limits assumed): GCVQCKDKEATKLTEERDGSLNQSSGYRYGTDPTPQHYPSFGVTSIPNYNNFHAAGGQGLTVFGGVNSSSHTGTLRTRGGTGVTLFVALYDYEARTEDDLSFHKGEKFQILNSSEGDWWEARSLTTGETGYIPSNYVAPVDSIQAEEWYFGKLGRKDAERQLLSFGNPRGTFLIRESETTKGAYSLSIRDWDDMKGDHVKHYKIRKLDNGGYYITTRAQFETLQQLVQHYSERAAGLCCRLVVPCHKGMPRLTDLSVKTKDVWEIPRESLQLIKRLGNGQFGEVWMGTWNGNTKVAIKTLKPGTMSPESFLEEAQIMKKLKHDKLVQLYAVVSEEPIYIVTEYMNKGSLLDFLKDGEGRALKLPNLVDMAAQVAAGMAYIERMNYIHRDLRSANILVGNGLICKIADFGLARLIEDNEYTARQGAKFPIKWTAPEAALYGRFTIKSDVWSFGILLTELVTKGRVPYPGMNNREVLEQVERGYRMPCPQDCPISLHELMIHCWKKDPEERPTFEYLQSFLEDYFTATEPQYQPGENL
Serine/threonine-protein kinase tousled-like 2 (Homo sapiens), sequence (Q86UE8 whole entry, looked up): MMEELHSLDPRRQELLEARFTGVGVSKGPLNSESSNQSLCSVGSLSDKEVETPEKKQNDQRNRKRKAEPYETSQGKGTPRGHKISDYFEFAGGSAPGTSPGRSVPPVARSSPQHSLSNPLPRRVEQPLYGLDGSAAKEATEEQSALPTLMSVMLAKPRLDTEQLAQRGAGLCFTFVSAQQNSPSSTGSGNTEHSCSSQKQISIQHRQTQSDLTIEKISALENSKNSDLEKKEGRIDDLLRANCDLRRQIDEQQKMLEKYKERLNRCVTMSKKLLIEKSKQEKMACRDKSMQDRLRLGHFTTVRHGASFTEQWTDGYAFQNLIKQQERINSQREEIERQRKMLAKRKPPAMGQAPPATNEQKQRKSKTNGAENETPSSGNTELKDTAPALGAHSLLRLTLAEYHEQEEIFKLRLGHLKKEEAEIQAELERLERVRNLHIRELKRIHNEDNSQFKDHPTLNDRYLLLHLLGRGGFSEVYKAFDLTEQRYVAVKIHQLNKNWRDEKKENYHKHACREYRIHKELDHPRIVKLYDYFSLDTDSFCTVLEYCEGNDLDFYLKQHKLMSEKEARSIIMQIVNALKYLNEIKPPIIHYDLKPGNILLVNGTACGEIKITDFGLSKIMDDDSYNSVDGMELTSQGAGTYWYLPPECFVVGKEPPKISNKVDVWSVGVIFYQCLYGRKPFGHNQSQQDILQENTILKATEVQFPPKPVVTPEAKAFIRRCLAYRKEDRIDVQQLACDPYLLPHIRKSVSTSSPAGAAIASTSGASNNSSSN
Insulin receptor (Homo sapiens), sequence (P06213 28-758 limits assumed): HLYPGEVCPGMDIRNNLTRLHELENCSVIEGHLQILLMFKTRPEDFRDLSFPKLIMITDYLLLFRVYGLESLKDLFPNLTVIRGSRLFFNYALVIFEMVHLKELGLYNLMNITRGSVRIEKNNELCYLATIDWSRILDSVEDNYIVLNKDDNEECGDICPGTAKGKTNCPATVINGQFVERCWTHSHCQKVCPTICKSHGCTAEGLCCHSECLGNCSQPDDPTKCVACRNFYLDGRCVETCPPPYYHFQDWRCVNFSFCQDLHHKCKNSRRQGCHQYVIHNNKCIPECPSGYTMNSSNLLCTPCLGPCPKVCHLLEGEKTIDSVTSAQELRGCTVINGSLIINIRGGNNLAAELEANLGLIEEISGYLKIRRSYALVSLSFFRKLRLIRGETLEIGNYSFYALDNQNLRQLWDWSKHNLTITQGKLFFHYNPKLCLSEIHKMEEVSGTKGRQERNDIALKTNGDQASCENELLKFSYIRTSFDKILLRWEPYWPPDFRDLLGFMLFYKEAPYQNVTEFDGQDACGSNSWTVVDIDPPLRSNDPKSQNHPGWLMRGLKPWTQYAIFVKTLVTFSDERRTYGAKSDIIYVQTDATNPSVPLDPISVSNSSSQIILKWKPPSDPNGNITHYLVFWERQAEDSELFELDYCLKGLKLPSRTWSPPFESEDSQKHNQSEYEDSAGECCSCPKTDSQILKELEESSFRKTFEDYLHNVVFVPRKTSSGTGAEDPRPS
Insulin receptor (Homo sapiens), sequence (P06213 763-1382 limits assumed): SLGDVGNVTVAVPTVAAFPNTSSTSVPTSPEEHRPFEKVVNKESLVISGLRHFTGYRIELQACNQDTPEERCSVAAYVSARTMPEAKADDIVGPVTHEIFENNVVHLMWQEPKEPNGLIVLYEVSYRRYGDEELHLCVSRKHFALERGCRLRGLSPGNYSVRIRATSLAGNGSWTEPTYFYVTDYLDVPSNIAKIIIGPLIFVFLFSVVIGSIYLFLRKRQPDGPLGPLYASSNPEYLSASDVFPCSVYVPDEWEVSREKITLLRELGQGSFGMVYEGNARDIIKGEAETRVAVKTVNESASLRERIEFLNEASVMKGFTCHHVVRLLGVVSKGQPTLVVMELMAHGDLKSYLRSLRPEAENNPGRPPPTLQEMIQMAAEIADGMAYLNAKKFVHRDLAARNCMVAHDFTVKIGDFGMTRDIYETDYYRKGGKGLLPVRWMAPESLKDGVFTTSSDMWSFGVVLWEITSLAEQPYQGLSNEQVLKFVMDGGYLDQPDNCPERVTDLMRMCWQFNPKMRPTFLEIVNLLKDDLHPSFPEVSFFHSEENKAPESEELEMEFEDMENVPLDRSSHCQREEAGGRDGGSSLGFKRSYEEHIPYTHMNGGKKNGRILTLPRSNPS
Serine/threonine-protein kinase MARK1 (Homo sapiens), sequence (Q9P0L2 whole entry, looked up): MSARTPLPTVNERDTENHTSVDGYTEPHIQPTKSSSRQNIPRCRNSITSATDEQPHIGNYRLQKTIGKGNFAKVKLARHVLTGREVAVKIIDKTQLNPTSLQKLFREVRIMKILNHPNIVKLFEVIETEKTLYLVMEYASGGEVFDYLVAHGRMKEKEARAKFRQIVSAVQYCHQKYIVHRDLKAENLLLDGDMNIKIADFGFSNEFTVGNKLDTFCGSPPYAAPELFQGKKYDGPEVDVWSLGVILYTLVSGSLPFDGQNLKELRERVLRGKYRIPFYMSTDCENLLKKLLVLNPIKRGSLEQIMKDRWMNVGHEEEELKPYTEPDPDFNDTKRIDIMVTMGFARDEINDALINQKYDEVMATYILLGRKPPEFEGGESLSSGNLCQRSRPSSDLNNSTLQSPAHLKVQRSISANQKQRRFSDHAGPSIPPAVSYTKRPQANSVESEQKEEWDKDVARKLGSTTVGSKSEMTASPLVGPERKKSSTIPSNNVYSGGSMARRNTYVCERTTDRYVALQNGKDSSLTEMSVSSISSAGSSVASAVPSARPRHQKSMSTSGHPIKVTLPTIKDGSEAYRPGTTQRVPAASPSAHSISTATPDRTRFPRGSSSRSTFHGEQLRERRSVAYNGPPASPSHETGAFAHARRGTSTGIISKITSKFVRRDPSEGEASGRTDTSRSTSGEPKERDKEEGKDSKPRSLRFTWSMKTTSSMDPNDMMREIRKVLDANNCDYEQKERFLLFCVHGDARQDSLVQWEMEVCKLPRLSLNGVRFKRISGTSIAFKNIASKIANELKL
Casein kinase II subunit alpha (Homo sapiens), sequence (P68400 whole entry, looked up): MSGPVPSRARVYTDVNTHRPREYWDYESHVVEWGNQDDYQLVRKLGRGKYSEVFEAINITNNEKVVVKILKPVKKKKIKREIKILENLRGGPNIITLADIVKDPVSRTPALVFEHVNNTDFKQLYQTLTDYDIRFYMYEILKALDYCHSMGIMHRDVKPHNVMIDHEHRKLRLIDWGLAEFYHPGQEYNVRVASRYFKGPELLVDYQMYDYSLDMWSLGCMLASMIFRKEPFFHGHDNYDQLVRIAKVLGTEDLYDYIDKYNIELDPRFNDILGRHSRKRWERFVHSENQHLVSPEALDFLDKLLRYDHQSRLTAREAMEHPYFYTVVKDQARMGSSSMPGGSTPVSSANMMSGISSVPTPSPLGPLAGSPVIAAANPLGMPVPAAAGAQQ

SMILES: O=C(N[C@@H](C1CC1)C(F)(F)F)c1cc(-c2cnn3cc(-c4ccc(F)cc4)cnc23)cs1
- inhibition (U2OS): Active
- fold change (FC) [1]: 0.4

SMILES: CC(C)[C@H](NC(=O)c1cc(-c2cnn3cc(-c4ccc(OCCN5CCCCC5)cc4)cnc23)cs1)C(F)(F)F
- inhibition [2]: 0%
- fold change (FC) [3]: 0
- fold change (FC) [4]: 0.03
- fold change (FC) [5]: 0.02

SMILES: CNC(=O)c1ccccc1Oc1nc(Nc2cc(OC)c(OC)c(OC)c2)ncc1Br
- inhibition [6]: 19%
- inhibition [7]: 7%
- fold change (FC) [8]: 0.11
- fold change (FC) [9]: 0.86
- fold change (FC) [10]: 0.72
- fold change (FC) [11]: 0.27
